Each block holds one compound with its values, some of them ahead of it. Where a SMILES comes first, the peptide text is derived from it. [ ]: non-standard residue; d: D form. The star is where a group is joined. FITC = O=C1OC2(c3ccc(O)cc3Oc3cc(O)ccc32)c2ccc(NC(=S)*)cc21; Phe(4-F) = N[C@@H](Cc1ccc(F)cc1)C(=O)O; d2Nal = N[C@H](Cc1ccc2ccccc2c1)C(=O)O; dNle = CCCC[C@@H](N)C(=O)O
Tests used:
[1] = tested on: phosphorylation of MEK; experiment: EGF-stimulated MEK phosphorylation in H1299 cells; type: cell-based, human
Summary of the method: (§1)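 H1299 cells exposed to a range of test compound concentrations for 10 min, then stimulated with EGF (50 ng/ml) for 5 min before lysis. Phospho-Akt (Thr308) and phospho-MEK detected by immunoblot, with total Akt and MEK blotted alongside.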

[2] = tested on: caspase-3 activity; experiment: Caspase-3 activity in H1299 cells; type: cell-based, human; conditions: 10 μM, 3 h
[3] = tested on: phosphorylation of Akt at Thr308; experiment: EGF-stimulated Akt Thr308 phosphorylation in H1299 cells; type: cell-based, human
Summary of the method: as §1

[4] = tested on: Ras-B-Raf interaction; experiment: Ras-B-Raf co-immunoprecipitation in H358 cells; type: cell-based, human; conditions: anti-Ras precipitation, anti-B-Raf immunoblot
Summary of the method: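 H358 lung cancer cells treated with increasing test compound concentrations. Lysates immunoprecipitated with anti-Ras antibody and co-precipitated B-Raf detected by anti-B-Raf immunoblot. Whole-cell lysate blotted alongside.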

[5] = tested on: H1299 cells; experiment: Annexin-FITC / propidium iodide flow cytometry of treated H1299 cells; type: cell-based, human; conditions: 10 μM, 3 h
[6] = molecular target: Ras-Raf interaction (Homo sapiens, UniProt P01116, G12V); experiment: Homogeneous time-resolved fluorescence; type: binding; conditions: Gln-8 replaced with L- or D-arginine, versus 9A1-4
[7] = tested on: lung cancer cells; experiment: Cell permeability of hits; type: cell-based, human; conditions: qualitative
Summary of the method: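 A549 lung cancer cells given 5 μM FITC-labelled test compound for 30 min. Uptake viewed live by confocal microscopy with DRAQ5 nuclear counterstain. Total cell-associated fluorescence measured by flow cytometry against untreated control cells.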

[8] = molecular target: K-Ras (Homo sapiens, UniProt P01116, G12V); experiment: Fluorescence anisotropy; type: binding; conditions: fluorescence anisotropy in solution
[9] = tested on: lung cancer cells; experiment: Anti-proliferative activity against lung cancer cells; type: cell-based, human; conditions: qualitative
[10] = molecular target: panel of five arbitrarily selected control proteins; experiment: FA binding to control proteins
[11] = tested on: A549 lung cancer cells; experiment: Flow cytometry of cellular uptake of FITC-labeled peptides; type: cell-based, human; conditions: 5 μM, 30 min

Chain of Ras-Raf interaction (P01116 1-188 isoform P01116-2 G12V): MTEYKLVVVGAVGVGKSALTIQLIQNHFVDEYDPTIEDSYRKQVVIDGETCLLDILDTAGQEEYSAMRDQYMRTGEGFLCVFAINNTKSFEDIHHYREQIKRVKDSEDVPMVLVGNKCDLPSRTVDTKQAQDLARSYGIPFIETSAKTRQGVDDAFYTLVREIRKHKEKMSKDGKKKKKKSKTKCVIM
Chain of K-Ras (P01116 1-188 isoform P01116-2 G12V): as above

Compound: CCCC[C@H]1NC(=O)[C@H]([C@@H](C)O)NC(=O)[C@@H](C)NC(=O)[C@H](CCCNC(=N)N)NC(=O)[C@H](CCCNC(=N)N)NC(=O)[C@H](CCCNC(=N)N)NC(=O)[C@@H](Cc2ccc3ccccc3c2)NC(=O)[C@H](CCCNC(=N)N)NC(=O)[C@H](Cc2ccc(F)cc2)NC(=O)[C@H](Cc2c[nH]c3ccccc23)NC(=O)[C@H](CCC(N)=O)NC1=O [9A5] (cyclo(QW[Phe(4-F)]R[d2Nal]RRR[dA]T[dNle]))
concentration abolishing MEK phosphorylation ([1]; H1299 cells): ≥ 12 µM
exposure time at which dephosphorylation of MEK was largely complete ([1]; time-course experiment): 10 min
fold increase in caspase-3 activity [2]: 2.3 fold
concentration abolishing Akt Thr308 phosphorylation ([3]; H1299 cells): ≥ 12 µM
exposure time at which dephosphorylation of Akt was largely complete ([3]; time-course experiment): 10 min
inhibition of Ras-B-Raf interaction in cells [4]: dose-dependently inhibited
annexin-FITC and propidium iodide staining [5]: positive
fold higher affinity for K-Ras [6]: ~ 4 fold
cell permeability [7]: improved cell permeability

fold higher affinity for K-Ras [6]: ~ 4 fold
cell permeability [7]: improved cell permeability
Compound: CCCC[C@H]1NC(=O)[C@H]([C@@H](C)O)NC(=O)[C@@H](C)NC(=O)[C@@H](CCCNC(=N)N)NC(=O)[C@H](CCCNC(=N)N)NC(=O)[C@H](CCCNC(=N)N)NC(=O)[C@@H](Cc2ccc3ccccc3c2)NC(=O)[C@H](CCCNC(=N)N)NC(=O)[C@H](Cc2ccc(F)cc2)NC(=O)[C@H](Cc2c[nH]c3ccccc23)NC(=O)[C@H](CCC(N)=O)NC1=O [9A6] (cyclo(QW[Phe(4-F)]R[d2Nal]RR[dR][dA]T[dNle]))

binding to K-Ras [8]: strong binding
cell permeability [7]: cell permeable
Compound: CCCC[C@H]1NC(=O)[C@H]([C@@H](C)O)NC(=O)[C@@H](C)NC(=O)[C@H](CCC(N)=O)NC(=O)[C@H](CCCNC(=N)N)NC(=O)[C@H](CCCNC(=N)N)NC(=O)[C@@H](Cc2ccc3ccccc3c2)NC(=O)[C@H](CCCNC(=N)N)NC(=O)[C@H](Cc2ccc(F)cc2)NC(=O)[C@H](Cc2c[nH]c3ccccc23)NC(=O)[C@@H](CO)NC1=O [9A] (cyclo([dS]W[Phe(4-F)]R[d2Nal]RRQ[dA]T[dNle]))
anti-proliferative activity [9]: weak anti-proliferative activity

Compound: CCCC[C@H]1NC(=O)[C@H]([C@@H](C)O)NC(=O)[C@@H](C)NC(=O)[C@H](CCCNC(=N)N)NC(=O)[C@H](CCCNC(=N)N)NC(=O)[C@H](CCCCNC(=S)Nc2ccc3c(c2)C(=O)OC32c3ccc(O)cc3Oc3cc(O)ccc32)NC(=O)[C@@H](Cc2ccc3ccccc3c2)NC(=O)[C@H](CCCNC(=N)N)NC(=O)[C@H](Cc2ccc(F)cc2)NC(=O)[C@H](Cc2c[nH]c3ccccc23)NC(=O)[C@H](CCC(N)=O)NC1=O [FITC-9A5] (cyclo(QW[Phe(4-F)]R[d2Nal]K(FITC)RR[dA]T[dNle]))
Kd [10]: ≥ 30 µM
fold more efficient cell entry than FITC-9A54 [11]: ~ 5 fold

— article PMC4591930 (Angewandte Chemie (International ed. in English), 2015)
